Laboratory results published in ChEMBL document CHEMBL4393740, “Preparation and biological evaluation of soluble tetrapeptide epoxyketone proteasome inhibitors” (Bioorg Med Chem, 2019).

Key:
U-266 = experiment: Cytotoxicity against human U266B1 cells assessed as cell viability measured after 72 hrs by celltiter96 aqueous cell proliferation assay; format: functional, cell-based; conditions: U-266, 72 h
In short: (§1)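 Suspension cells in log phase plated at 5000 (RPMI8226) or 10000 (U266B1) cells per well. Viability read after 72 h by MTS-type CellTiter 96 AQueous One assay on a plate reader. IC50 reported, three repeats.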

ARH-77 = experiment: Antitumour activity against human ARH77 cells xenografted in nude mouse assessed as tumor growth at 5mg/kg, iv dosed at day 1 ,4, 8 ,11, 15 and 18 for 3 weeks and measured every 2 days by caliper method relative to control; format: functional
In short: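 Nude mice given subcutaneous 1 × 10^7 ARH77 cells. Randomized at mean tumour 100-150 mm3 into treatment and control groups, n = 5. Dosed i.v. 5 mg/kg on days 1, 4, 8, 11, 15 and 18 for 3 weeks. Tumours sized by caliper, V = length×width²/2, RTV = Vt/V0. T/C% = mean RTV treated / mean RTV control × 100.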

[1] = Half life in rat liver microsomes at 1 uM pre-incubated for 5 mins followed by NADP+ addition and measured up to 20 mins by LC-MS analysis; format: ADME, Microsome
RPMI-8226 [2] = experiment: Antitumour activity against luciferase expressing human RPMI8226 cells xenografted in NOD/SCID mouse assessed as tumor growth at 2 mg/kg, iv qd for 21 days by caliper method relative to control; format: functional
In short: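 NOD/SCID mice given subcutaneous 5 × 10^6 luciferase-expressing RPMI-8226 cells. Randomized at mean tumour 100-150 mm3, n = 3 per group. Dosed i.v. 2 mg/kg QD for 3 weeks. Tumour also imaged by IVIS, ROI […] taken 3 min after D-luciferin 150 mg/kg. Caliper volume V = length×width²/2, RTV = Vt/V0. T/C% = mean RTV treated / mean RTV control × 100.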

[3] = Intrinsic clearance in BALB/c mouse liver microsomes at 1 uM pre-incubated for 5 mins followed by NADP+ addition and measured up to 20 mins by LC-MS analysis; format: ADME, Microsome; conditions: read-out: CLH
In short: (§2)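 Mixture held 1 µM compound, 0.5 mg/mL microsomal protein (in-house pooled Balb/c mouse or pooled human), 100 mM Tris-HCl pH 7.4, and an NADPH-generating system (5 mM isocitric acid, 0.2 U/mL isocitric dehydrogenase, 5 mM MgCl2, 1 mM NADP+). Preincubated 5 min at 37 °C, started with NADP+, sampled at 0, 5, 10, 20 min. Quenched with cold acetonitrile containing 1 µM phenytoin internal standard. Compound loss measured by LC-MS/MS. Controls omitted NADPH and/or microsomes.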

[4] = Intrinsic clearance in dog liver microsomes at 1 uM pre-incubated for 5 mins followed by NADP+ addition and measured up to 20 mins by LC-MS analysis; format: ADME, Canis lupus familiaris, Microsome; conditions: read-out: CLH
[5] = Half life in dog liver microsomes at 1 uM pre-incubated for 5 mins followed by NADP+ addition and measured up to 20 mins by LC-MS analysis; format: ADME, Canis lupus familiaris, Microsome
[6] = Intrinsic clearance in human liver microsomes at 1 uM pre-incubated for 5 min followed by NADP+ addition and measured up to 20 mins by LC-MS analysis; format: ADME, Microsome; conditions: read-out: CLH; in short: as §2
[7] = Intrinsic clearance in rat liver microsomes at 1 uM pre-incubated for 5 mins followed by NADP+ addition and measured up to 20 mins by LC-MS analysis; format: ADME, Microsome; conditions: read-out: CLH
[8] = Intrinsic clearance in monkey liver microsomes at 1 uM pre-incubated for 5 min followed by NADP+ addition and measured up to 20 mins by LC-MS analysis; format: ADME, Macaca mulatta, Microsome; conditions: rhesus monkey, read-out: CLH
[9] = Half life in human liver microsomes at 1 uM pre-incubated for 5 mins followed by NADP+ addition and measured up to 20 mins by LC-MS analysis; format: ADME, Microsome; in short: as §2
[10] = Half life in BALB/c mouse liver microsomes at 1 uM pre-incubated for 5 mins followed by NADP+ addition and measured up to 20 mins by LC-MS analysis; format: ADME, Microsome; in short: as §2
[11] = target: Voltage-gated inwardly rectifying potassium channel KCNH2 (Homo sapiens, UniProt Q12809); experiment: Inhibition of human ERG in HEK293 cells assessed as effect on QT interval; format: cell-based; conditions: human, hek293
RPMI-8226 [12] = experiment: Cytotoxicity against human RPMI8226 cells assessed as cell viability measured after 72 hrs by celltiter96 aqueous cell proliferation assay; format: functional, cell-based; conditions: RPMI-8226, 72 h; in short: as §1
[13] = target: T1, Proteasome Macropain subunit MB1 (Homo sapiens, UniProt P28074); experiment: Inhibition of human chymotrypsin-like activity of 20S proteasome using Suc-LLVY-AMC as substrate pre-incubated for 10 mins followed by substrate addition and measured after 1 hr by spectrofluorimetry; conditions: read-out: IC50
T1 sequence (P28074 whole entry): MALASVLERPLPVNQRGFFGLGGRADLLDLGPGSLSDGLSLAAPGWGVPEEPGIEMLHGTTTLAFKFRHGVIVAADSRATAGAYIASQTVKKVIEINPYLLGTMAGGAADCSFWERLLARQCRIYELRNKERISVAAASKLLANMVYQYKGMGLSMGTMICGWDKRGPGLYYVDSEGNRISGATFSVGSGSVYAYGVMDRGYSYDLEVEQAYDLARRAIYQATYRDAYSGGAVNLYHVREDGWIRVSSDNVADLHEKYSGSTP

[14] = Half life in monkey liver microsomes at 1 uM pre-incubated for 5 mins followed by NADP+ addition and measured up to 20 mins by LC-MS analysis; format: ADME, Macaca mulatta, Microsome; conditions: rhesus monkey
[15] = Potency index, ratio of compound half life in human liver microsomes to carfilzomib half life in human liver microsomes; format: ADME, Microsome

Sequence of Voltage-gated inwardly rectifying potassium channel KCNH2 (Q12809 whole entry): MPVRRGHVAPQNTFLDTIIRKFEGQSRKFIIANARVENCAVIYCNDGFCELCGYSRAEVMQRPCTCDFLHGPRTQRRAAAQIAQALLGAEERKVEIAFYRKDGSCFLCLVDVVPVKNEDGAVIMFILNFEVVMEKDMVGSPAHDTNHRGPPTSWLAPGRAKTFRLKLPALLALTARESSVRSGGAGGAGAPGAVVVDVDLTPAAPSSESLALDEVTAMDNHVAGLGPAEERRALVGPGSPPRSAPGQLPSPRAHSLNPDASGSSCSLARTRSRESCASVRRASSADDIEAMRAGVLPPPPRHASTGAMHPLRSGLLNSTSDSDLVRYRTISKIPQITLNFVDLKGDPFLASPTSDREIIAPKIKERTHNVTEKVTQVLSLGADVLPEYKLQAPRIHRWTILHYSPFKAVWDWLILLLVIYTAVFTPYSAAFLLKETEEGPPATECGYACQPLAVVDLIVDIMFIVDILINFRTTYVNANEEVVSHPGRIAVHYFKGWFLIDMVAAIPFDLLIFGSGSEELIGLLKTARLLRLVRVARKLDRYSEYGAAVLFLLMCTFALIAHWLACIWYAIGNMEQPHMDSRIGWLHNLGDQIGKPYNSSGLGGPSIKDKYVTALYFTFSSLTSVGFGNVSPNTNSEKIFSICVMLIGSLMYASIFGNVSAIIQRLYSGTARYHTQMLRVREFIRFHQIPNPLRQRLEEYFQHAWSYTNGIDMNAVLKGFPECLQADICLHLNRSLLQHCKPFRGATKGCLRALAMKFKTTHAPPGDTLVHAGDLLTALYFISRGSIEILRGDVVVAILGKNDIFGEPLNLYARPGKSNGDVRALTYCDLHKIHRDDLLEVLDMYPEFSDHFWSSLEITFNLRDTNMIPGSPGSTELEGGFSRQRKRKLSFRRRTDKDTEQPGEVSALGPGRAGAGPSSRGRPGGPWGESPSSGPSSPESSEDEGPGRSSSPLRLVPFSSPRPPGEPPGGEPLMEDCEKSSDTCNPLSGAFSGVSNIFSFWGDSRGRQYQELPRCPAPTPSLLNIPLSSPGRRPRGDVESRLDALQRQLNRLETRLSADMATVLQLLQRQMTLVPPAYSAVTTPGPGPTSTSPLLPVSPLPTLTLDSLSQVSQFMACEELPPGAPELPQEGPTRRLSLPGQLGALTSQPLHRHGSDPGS

- half-life at 1 µM [1]: 1.36 min
- microsomal CLint at 1 µM [3]: 1250 µL/min/mg
- microsomal CLint at 1 µM [4]: 5710 µL/min/mg
- half-life at 1 µM [5]: 0.243 min
- microsomal CLint at 1 µM [6]: 1300 µL/min/mg
- microsomal CLint at 1 µM [7]: 1020 µL/min/mg
- microsomal CLint at 1 µM [8]: 6560 µL/min/mg
- half-life at 1 µM [9]: 1.07 min
- half-life at 1 µM [10]: 1.1 min
- IC50 [13]: 36.8 nM
- half-life at 1 µM [14]: 0.211 min
- Ratio [15]: 4
SMILES: CC(C)C[C@H](NC(=O)[C@H](Cc1cscn1)NC(=O)CN1CCOCC1)C(=O)N[C@@H](Cc1ccccc1)C(=O)N[C@@H](CC(C)C)C(=O)[C@@]1(C)CO1
- IC50 (U-266): 24.5 nM
- T/C (ARH-77): 37.6%
- T/C (RPMI-8226 [2]): 49.5%
- inhibition (INH) [11]: Not Active
- IC50 (RPMI-8226 [12]): 27.7 nM
